Source: paper PMC4857052 (Molecular pharmacology, 2012)
Values joined by “and” are separate entries in the source; they are usually repeats but may differ in a detail not shown here. Equal entries are not always repeated. Where two headings read alike, the source gives them in different places.

Columns and labels:
TbU1 = details: procyclic forms (PCF); NE = no effect on uptake at concentration indicated; ref De Koning and Jarvis (1998), Papageorgiou et al. (2005), Gudin et al. (2006); cited from earlier work
[1] = test system: TbT1 (P1-type nucleoside transporter); experiment: [3H]-thymidine transport in bloodstream forms; assay type: cell-based, Trypanosoma brucei brucei; details: for effect on [3H]-thymidine transport (in words): bloodstream forms
TbU2 = details: read-out: Ki, U2; procyclic forms (PCF); ref De Koning and Jarvis (1998), Papageorgiou et al. (2005), Gudin et al. (2006); cited from earlier work
5F-2′dURes trypanosomes = experiment: [3H]-thymidine uptake in 5F-2′dURes; assay type: cell-based, Trypanosoma brucei brucei
Method in brief: (§1)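 Log-phase cells were washed into HEPES/bicarbonate glucose buffer (pH 7.3) at 1 × 10^8/ml and mixed with an equal volume of [3H]-permeant, with or without unlabeled competitor, at ambient temperature. Uptake was stopped with ice-cold buffer containing saturating unlabeled permeant, then cells were spun through oil. Counts were corrected for nonspecific binding and Km, Vmax and Ki obtained by curve fitting. Runs were in triplicate. Thymidine: 10 μM label, 15 min. Orotic acid: 10 min.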

[2] = target: P1-type nucleoside transporter; experiment: [3H]-inosine uptake in bloodstream forms; assay type: cell-based, Trypanosoma brucei brucei; details: read-out: Ki for inhibition of inosine uptake; monophasic, n = 4
Method in brief: as §1

[3] = test system: s427WT T. b. brucei bloodstream forms; experiment: Kinetic parameters of pyrimidine transport in wild-type bloodstream forms; assay type: cell-based, Trypanosoma brucei brucei; details: [3H]-permeant; strain s427WT
Method in brief: as §1

[4] = test system: T. b. brucei bloodstream forms; experiment: [3H]-orotic acid uptake, wild-type bloodstream forms; assay type: cell-based, Trypanosoma brucei brucei
5-FOARes trypanosomes = experiment: [3H]-orotic acid uptake, 5-FOARes versus wild-type; assay type: cell-based, Trypanosoma brucei brucei; details: over 10 min; two experiments
Method in brief: as §1

5FURes T. b. brucei = experiment: Alamar blue drug sensitivity assay, 5FURes; assay type: cell-based, Trypanosoma brucei brucei
Method in brief: (§2)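 Bloodstream-form T. b. brucei s427 grown in HMI-9 with 10% FBS at 37°C under 5% CO2. Resistant lines were made by months of stepwise-increasing exposure to the analog, then cloned by limiting dilution. Viability was read by resazurin (Alamar blue) reduction. Thymidine rescue was tested by adding 100 μM thymidine.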

[5] = test system: DNA of T. brucei bloodstream forms; experiment: Incorporation into DNA; assay type: cell-based, Trypanosoma brucei brucei; details: 100 μM, 12 hours; natural deoxynucleotides 500-5000-fold above detection limit
Method in brief: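 Bloodstream forms were exposed to 100 μM test compound for 12 h (37°C, 5% CO2), with untreated parallel controls. DNA was extracted by SDS/RNase A lysis overnight at 37°C and phenol/chloroform, then digested with 1000 units exonuclease III at 37°C for 48 h. The digest was mixed 1:3 with acetonitrile, centrifuged, and the supernatant analysed by HILIC–high-resolution LC-MS.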

5F-2′dURes cells = experiment: Metabolomic analysis of treated 5F-2′dURes cells; assay type: cell-based, Trypanosoma brucei brucei; details: 100 μM, 8 hours
5F-2′dURes T. b. brucei = experiment: Alamar blue drug sensitivity assay, 5F-2′dURes; assay type: cell-based, Trypanosoma brucei brucei
Method in brief: as §2

5FOARes T. b. brucei = experiment: Alamar blue drug sensitivity assay, 5FOARes; assay type: cell-based, Trypanosoma brucei brucei
Method in brief: as §2

[6] = test system: T. b. brucei bloodstream forms strain 427 WT; experiment: Alamar blue drug sensitivity assay, wild-type; assay type: cell-based, Trypanosoma brucei brucei; details: for EC50: Trypanosoma brucei
Method in brief: as §2

[7] = test system: variant surface glycoprotein; experiment: Effect on glycosylation / variant surface glycoprotein content; assay type: cell-based, Trypanosoma brucei brucei; details: 100 μM
[8] = resistance factor: IC50(resistant clone)/IC50(WT)

Cc1cn([C@H]2C[C@H](O)[C@@H](CO)O2)c(=O)[nH]c1=O [Thymidine]
Ki, U1 (TbU1): NE, 1000 | rate of [3H]-thymidine transport ([1]; 10 μM thymidine, 5-30 min): 0.0015 ± 0.0003 pmol(10^7 cells)^−1s^−1 | Km ([1]; read-out: Km, T1, bloodstream forms (BSF)): 1240 ± 310 µM | Ki (TbU2): 0.38 ± 0.07 µM | increase in thymidine affinity relative to wild-type (5F-2′dURes trypanosomes): > 50 fold | increase in transport efficiency relative to wild-type (5F-2′dURes trypanosomes): six-fold | Vmax of [3H]-thymidine uptake (5F-2′dURes trypanosomes; 10 μM [3H]-thymidine): 0.013 ± 0.002 pmol(10^7 cells)^−1s^−1 | Km (5F-2′dURes trypanosomes; read-out: Km of [3H]-thymidine uptake, 10 μM [3H]-thymidine): 22 ± 3 µM | Ki [2]: 214 ± 51 µM | Km [3]: 1240 ± 310 µM | Vmax [3]: 0.067 ± 0.008 pmol (10^7 cells)^−1s^−1

Nc1ccn([C@@H]2O[C@H](CO)[C@@H](O)[C@H]2O)c(=O)n1 [Cytidine]
Ki, U1 (TbU1): NE, 1000 | effect on [3H]-thymidine transport (in words) [1]: little or no effect | Ki (TbU2): 0.057 ± 0.019 µM

O=C(O)c1cc(=O)[nH]c(=O)[nH]1 [Orotic acid]
effect on [3H]-thymidine transport (in words) [1]: little or no effect | uptake rate as fraction of the transport rate of [3H]-uracil and [3H]-5-FU [4]: ≤ 1% | reduction of [3H]-orotic acid uptake in 5-FOARes relative to wild-type (5-FOARes trypanosomes): 68.1% and 62.8%

O=c1[nH]c(=O)n([C@H]2C[C@H](O)[C@@H](CO)O2)cc1F [5Fl-2’-dUrd, 5-fluoro-2′-deoxyuridine]
EC50 (5FURes T. b. brucei; Trypanosoma brucei, read-out: EC50, 5FURes, Mean): 3.2 µM | RF, 5FURes (5FURes T. b. brucei; [8]): 0.61 | 5F-dUMP in DNA digest [5]: No 5F-dUMP was detected | increase in dUMP in treated 5F-2′dURes cells relative to untreated wild-type cells (5F-2′dURes cells): two-fold | reduction of sensitivity by addition of 100 μM thymidine (5F-2′dURes T. b. brucei; 5F-2′dURes cells): > 600 fold | EC50 (5F-2′dURes T. b. brucei; Trypanosoma brucei, read-out: EC50, 5F-2′dURes, Mean): 4300 µM | RF, 5F-2′dURes (5F-2′dURes T. b. brucei; [8]): 825 | EC50 (5FOARes T. b. brucei; Trypanosoma brucei, read-out: EC50, 5FOARes, Mean): 31 µM | RF, 5FOARes (5FOARes T. b. brucei; [8]): 5.9 | EC50 ([6]; read-out: EC50, WT, Mean, Alamar blue assay, wild-type sensitive control strain): 5.2 µM | EC50 ([6]; wild-type, thymidine-free HMI-9 with 100 μM thymidine added): 18.6 ± 3 µM | EC50 ([6]; wild-type, thymidine-free version of HMI-9): 0.77 ± 0.3 µM | reduction of sensitivity by addition of 100 μM thymidine ([6]; wild-type): 24 fold | changes in variant surface glycoprotein content [7]: no detectable changes
